Results as given in publication PMC4180501 (Biochimica et biophysica acta, 2012).
Where a chain is given by its changes, count along the chain named.

Assays:
[1] = biological target: T1, GK-WT (Homo sapiens, UniProt P35557); assay: D-glucose binding by tryptophan fluorescence titration; settings: for ΔG of glucose binding / ΔH of glucose binding / ΔS of glucose binding: pure wild type GK, 25 °C, pH 7.3, Vant Hoff plot
T1 sequence (P35557 1-465): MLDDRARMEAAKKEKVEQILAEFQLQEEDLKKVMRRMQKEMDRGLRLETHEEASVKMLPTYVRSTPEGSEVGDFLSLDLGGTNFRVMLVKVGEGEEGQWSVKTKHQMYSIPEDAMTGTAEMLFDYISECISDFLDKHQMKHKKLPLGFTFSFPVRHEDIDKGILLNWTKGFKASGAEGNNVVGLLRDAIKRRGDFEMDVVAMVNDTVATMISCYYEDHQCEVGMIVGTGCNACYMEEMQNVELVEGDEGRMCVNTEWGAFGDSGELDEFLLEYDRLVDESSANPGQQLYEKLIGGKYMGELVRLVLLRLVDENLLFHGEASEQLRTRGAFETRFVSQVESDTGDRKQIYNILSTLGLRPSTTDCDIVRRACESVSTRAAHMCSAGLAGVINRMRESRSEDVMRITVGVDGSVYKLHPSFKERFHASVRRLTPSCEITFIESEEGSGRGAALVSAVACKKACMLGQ

[2] = biological target: T2, GK-W99 (W167F/W257F) (Homo sapiens, UniProt P35557, W167F/W257F); assay: as above; settings: W-99, no GKA
T2 sequence (P35557 1-465 W167F/W257F): T1 sequence (P35557 1-465) with W167F, W257F

[3] = biological target: T3, GK-W167 (W99R/W257F) (Homo sapiens, UniProt P35557, W257F/W99R); assay: as above; settings: W-167, no GKA
T3 sequence (P35557 1-465 W99R/W257F): T1 sequence (P35557 1-465) with W99R, W257F

[4] = biological target: T2, GK-W99 (W167F/W257F); assay: NADP+-coupled spectrophotometric kinetic assay; assay type: biochemical; settings: W-99, no GKA
How it was run: (§1)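 Recombinant human β-cell glucokinase single-Trp variant, expressed in E. coli as a GST fusion and sequence-verified. Catalytic parameters came from an NADP+-coupled spectrophotometric assay run with or without 30% glycerol. Hill coefficient and glucose S0.5 were obtained by fitting v/Vmax = [glucose]^H/(K′+[glucose]^H), with […].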

[5] = biological target: T3, GK-W167 (W99R/W257F); assay: NADP+-coupled spectrophotometric kinetic assay; assay type: biochemical; settings: W-167, no GKA
How it was run: as §1

[6] = biological target: T3, GK-W167 (W99R/W257F); assay: DSC thermal denaturation; settings: W-167 in buffer, 300 mM D-glucose
How it was run: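 Samples were degassed and scanned by DSC at 0.25 degree/min against a reference holding everything except protein. Tm and calorimetric ΔH were taken by integrating the Cp-vs-temperature thermogram; Cpm is the apparent heat capacity at the maximum.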

[7] = biological target: T1, GK-WT; assay: Urea unfolding/refolding of GK by tryptophan fluorescence; settings: 20°C, pH 7.3
How it was run: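 GK-WT unfolding was followed by urea titration in 20 mM PO4, 50 mM KCl, 1 mM EDTA, 1 mM DTT, pH 7.3, 20 °C, ± 20% glycerol, ± 300 mM glucose. I320/I360 was read at 295 nm excitation, and ΔGu(H2O) came from a two-state fit. Reversibility was tested after 30 min in 4 or 8 M urea, then dialysis, by restoration of the spectrum and glucose response.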

OC[C@H]1OC(O)[C@H](O)[C@@H](O)[C@@H]1O (stereo partly drawn) [D-glucose]
Kd ([1]; D-glucose binding KD, GK-WT, no GKA, 20% glycerol): 1.8 mM | Kd ([1]; D-glucose binding KD, GK-WT, no GKA, no glycerol): 7.4 mM | Kd ([1]; glucose KD, 11 °C, absence of glycerol): 13.7 mM | Kd ([1]; glucose KD, 45 °C, presence of glycerol): 1.15 mM | ΔG of glucose binding ([1]; 20% glycerol): -16.0 kJ/mol | ΔH of glucose binding ([1]; 20% glycerol): 20 ± 3 kJ/mol | ΔS of glucose binding ([1]; 20% glycerol): 120+/−9 J/mol*K | ΔG of glucose binding ([1]; no glycerol): -13.1 kJ/mol | ΔH of glucose binding ([1]; no glycerol): 34 ± 2 kJ/mol | ΔS of glucose binding ([1]; no glycerol): 157+/−4 J/mol*K | Kd ([2]; 20% glycerol): 4.06 mM | Kd ([2]; no glycerol): 18.8 mM | Kd ([3]; 20% glycerol): 90 µM | Kd ([3]; no glycerol): 380 µM | Glucose S0.5 ([4]; 30% glycerol): 6.53 mM | kcat ([4]; 30% glycerol): 6.10 s⁻¹ | kcat/S0.5 ([4]; 30% glycerol): 0.93 s⁻¹ mM⁻¹ | nH (Hill coefficient towards glucose) ([4]; 30% glycerol): 1.52 | Glucose S0.5 ([4]; no glycerol): 21.0 mM | kcat ([4]; no glycerol): 8.47 s⁻¹ | kcat/S0.5 ([4]; no glycerol): 0.40 s⁻¹ mM⁻¹ | nH (Hill coefficient towards glucose) ([4]; no glycerol): 1.24 | Glucose S0.5 ([5]; 30% glycerol): 0.82 mM | kcat ([5]; 30% glycerol): 26.2 s⁻¹ | nH (Hill coefficient towards glucose) ([5]; 30% glycerol): 1.32 | Glucose S0.5 ([5]; no glycerol): 2.28 mM | kcat ([5]; no glycerol): 69.9 s⁻¹ | nH (Hill coefficient towards glucose) ([5]; no glycerol): 1.53 | Cp^m [6]: 90.4 kJ/mol/°C | ΔH thermal denaturation [6]: 410.0 kJ/mol | Tm ([6]; DSC): 53.4 °C | ΔGu(H2O) of urea denaturation ([7]; GK-WT in 20% glycerol with 300 mM D-glucose): 2.87 kcal/mol | ΔGu(H2O) of urea denaturation ([7]; GK-WT in buffer with 300mM D-glucose): 2.48 kcal/mol
